# Shown are actives, neighbours in structure and some others; about 3.1% of the full set was active somewhere.
# HKDC1 inh: HKDC1 hexokinase inhibitors, primary screen, biochemical, fluorescence, uHTS | Q2TB90 | recombinant HKDC1, G6PDH/diaphorase resazurin coupled fluorescence | inhibition, % at 20 µM | hit rate 0.16% among 340,000;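 active = inhibition above about 35% when tested at 20 µM, limit read from the data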;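 note: plate controls were DMSO wells with enzyme for no effect and DMSO wells lacking enzyme for full effect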
# Target sequence (Q2TB90 whole entry, looked up): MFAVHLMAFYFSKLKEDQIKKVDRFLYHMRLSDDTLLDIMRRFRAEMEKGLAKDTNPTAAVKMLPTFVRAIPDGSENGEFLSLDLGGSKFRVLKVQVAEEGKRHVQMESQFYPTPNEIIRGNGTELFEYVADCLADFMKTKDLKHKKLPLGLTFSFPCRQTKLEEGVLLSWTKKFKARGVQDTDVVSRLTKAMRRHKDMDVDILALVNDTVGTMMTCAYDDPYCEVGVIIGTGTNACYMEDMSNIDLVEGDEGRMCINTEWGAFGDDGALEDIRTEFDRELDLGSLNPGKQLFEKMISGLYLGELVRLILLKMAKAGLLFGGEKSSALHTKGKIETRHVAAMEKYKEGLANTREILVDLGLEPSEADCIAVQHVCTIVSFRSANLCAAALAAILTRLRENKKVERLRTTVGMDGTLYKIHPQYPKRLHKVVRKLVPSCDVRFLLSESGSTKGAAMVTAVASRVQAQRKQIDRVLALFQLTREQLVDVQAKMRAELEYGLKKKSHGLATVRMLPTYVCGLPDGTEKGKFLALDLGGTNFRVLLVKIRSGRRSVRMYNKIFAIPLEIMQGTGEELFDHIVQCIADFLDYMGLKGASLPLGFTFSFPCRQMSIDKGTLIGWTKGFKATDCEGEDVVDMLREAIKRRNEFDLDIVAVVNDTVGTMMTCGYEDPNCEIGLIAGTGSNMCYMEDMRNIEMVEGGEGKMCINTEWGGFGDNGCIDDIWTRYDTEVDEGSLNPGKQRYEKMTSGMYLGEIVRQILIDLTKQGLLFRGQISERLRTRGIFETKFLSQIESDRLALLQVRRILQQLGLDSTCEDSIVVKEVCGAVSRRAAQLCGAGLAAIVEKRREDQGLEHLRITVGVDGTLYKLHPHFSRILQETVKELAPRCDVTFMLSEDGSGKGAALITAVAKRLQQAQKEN
#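 Test system: HK5 enzyme. Quantity: 5 µg/mL HK5 final. Reagent: glucose and ATP substrates. Schedule: 90 min reaction incubation at room temperature, dark. Technique: resazurin-to-resorufin fluorescence via G6PDH and diaphorase coupling, 525/613 nm. Control set: DMSO wells with and without enzyme mix.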
# HSP90 inh: HSP90 inhibitors, primary screen, cell lysate, luminescence; Heat shock protein HSP 90 (rabbit reticulocyte lysate; luciferase refolding); Rabbit reticulocyte lysate, luciferase refolding luminescence, 3 h; inhibition, % at 5.6 µM; hit rate 0.91% among 290,000; AID 1789, 2009;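 active = inhibition above the screen-wide mean plus 3 SD, computed separately per campaign, cut at about 16% in these data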;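 note: 0% = DMSO wells and 100% = 60 µM geldanamycin wells; inhibitors lower the luminescence because luciferase stays unfolded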
# TbHK1 inh: Trypanosoma brucei hexokinase 1 inhibitors, primary screen, biochemical, G6PDH-coupled NADH absorbance, MLSCN library; hexokinase 1 [Trypanosoma brucei]; recombinant TbHK1, G6PDH-coupled NADH A340; inhibition, % at 10 µM; hit rate 0.11% among 220,000;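 active = inhibition of 50% or more in the single-dose primary screen; inactive = inhibition below 50%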
# HSF1 activator: HSF-1 activators, primary screen, NIH3T3-HGL cells, MG132 stress, luminescence, single point; NIH3T3-HGL HSF-1 luciferase reporter, 8 h; 100% = twice DMSO control signal; activation, % at 9 µM; hit rate 1.7% among 300,000; AID 504408, 2011;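 active = mean replicate activation of at least 50% with a set share of replicates each reaching 50%; inconclusive = only one of those two conditions met; inactive = mean below 50% and too few replicates reaching it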;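 note: 0% = median of the neutral control wells and 100% = twice that signal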
# Hsp70 act: Hsp70 transcriptional activators, primary screen, cell-based, HeLa, Hsp70 promoter luciferase, luminescence, 10 µM; HeLa Hsp70 promoter luciferase reporter; scaled: vehicle 0, proteasome-inhibitor control 100%; activation, % at 10 µM; hit rate 0.04% among 200,000;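 active = activation above the mean across all tested compounds plus 3 SD, cutoff set per campaign, cut at about 5.5% in these data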;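 note: 100% = MG132 at 30 µM as the positive control and 0% = DMSO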
# HSF1 inhib: HSF1 inhibitors in luciferase reporter cells, primary screen, cell-based, NIH3T3, luminescence; AID 2098, 2009; activity change, negative = inhibition, % at 7.5 µM (by protocol); hit rate 0.77% among 300,000; NIH3T3-HGL HSE-luciferase, MG132-induced, luminescence 8 h; stronger effect = lower value;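 active = more than half of replicate wells show activity change below -50%, luminescence cut by over half; inconclusive = some wells, but at most half, below -50%; inactive = no replicate well below -50%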;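 note: luciferase reports HSF-1 transcriptional activity via heat shock element; 0% = median of DMSO wells and -100% = zero luminescence signal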
# G6PDH ctr: Leuconostoc G6PDH inhibition, confirmation, counter-screen for TbHK1 inhibitor project, biochemical, DPI cherry-picked compounds, single concentration; shares compounds with TbHK1 inh; purified G6PDH, NADH absorbance, 1 h; inhibition, % at 10 µM; hit rate 7% among 210; AID 2516, 2010;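 active = at least 50% inhibition in the glucose-6-phosphate dehydrogenase coupled counterscreen; inconclusive = no clear call, values can overlap the other calls; inactive = inhibition below 50%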
# TbHK1 confirm: TbHK1 inhibitor retest, confirmation, biochemical, DPI cherry-picked primary actives; shares compounds with TbHK1 inh; hit rate 10% among 210; recombinant TbHK1, G6PDH-coupled NADH A340 absorbance; inhibition, % at 10 µM;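 active = inhibition of at least 50% in both of the two screening runs; inconclusive = at least 50% in one run, below 50% in the other; inactive = inhibition below 50% in both runs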;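 note: 0% and 100% set by the maximum and minimum signal control wells on each plate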
# * marks the source's active call; other numbers are inactive results; ? = inconclusive; nt = no result given.
SMILES,HKDC1 inh,HSP90 inh,TbHK1 inh,HSF1 activator,Hsp70 act,HSF1 inhib,G6PDH ctr,TbHK1 confirm
Cc1cc(C)c(C(=O)Nn2c(C)nc3ccccc3c2=O)cc1C,0.0,0.7,nt,5.5,nt,2.6,nt,nt
S=C(Nc1cccc(Cl)c1)N(CCCN1CCCC1)Cc1cccn1Cc1ccc(Cl)cc1,-0.6,1.9,50.8*,?,-0.1,27.7,41.2,13.4
Cc1nc(S(=O)(=O)N2CCOCC2)c(C#N)c(C)c1Cl,0.3,-0.7,55.4*,-9.3,0.1,5.6,-8.5,-4.6
Cc1ccccc1C(=O)/C(C#N)=N/Nc1c(C)n(C)n(-c2ccccc2)c1=O,8.6,-6.3,53.4*,5.3,-0.2,-2.0,-81.1,-61.9
CC(=O)Nc1ccc(NC(=O)C2CC(=O)N(c3cccc(C)c3C)C2)cc1 (configuration not stated),-6.8,-3.6,51.2*,5.3,0.8,2.0,-7.1,-0.7
COc1ccc(NC(=O)C2CC(=O)N(c3cccc(C)c3C)C2)cc1 (configuration not stated),2.7,-0.9,55.9*,11.8,-0.1,-1.2,-5.7,-0.8
C[C@H]1CN=C(N(C)C)N1CC1CCCCC1,6.5,nt,nt,nt,nt,nt,nt,nt
Cc1ccc(S(=O)(=O)Nc2ccc(Br)cc2C(NCC(=O)O)c2ccccc2)cc1 (configuration not stated),0.8,-3.6,48.0,12.0,-0.3,7.3,nt,nt
O=C(CCl)N(c1ccccc1)c1c[nH]c2ccccc12,21.0,7.8,6.5,5.6,-0.1,-9.1,nt,nt
Cc1csc2nc(SCC(=O)N3CCN(c4ccccc4)CC3)[nH]c(=O)c12,7.1,-2.0,nt,6.2,nt,2.2,nt,nt
CCCCn1c(N)c(N(CCC)C(=O)C2CCCC2)c(=O)[nH]c1=O,-1.9,nt,nt,nt,nt,nt,nt,nt
Cc1ccc2c(nc3s/c(=C\c4ccc(-c5ccccc5C(=O)O)o4)c(=O)n32)c1C,9.6,-3.2,nt,6.3,nt,-1.6,nt,nt
CCN(CC(=O)NC1CCS(=O)(=O)C1)c1ccc(S(=O)(=O)N(CC)CC)cc1[N+](=O)[O-] (configuration not stated),1.9,nt,nt,nt,nt,nt,nt,nt
CC(=O)c1cccc(NC(=O)CN2CCc3cc4c(cc3C2)OCCCO4)c1,-4.8,-4.0,nt,-2.1,nt,-2.7,nt,nt
O=c1c(O)cccc2cc(O)c(O)c(O)c12,30.6,-0.7,69.7*,-9.6,nt,3.9,-8.4,?
CC(NC(=O)c1ccc(Br)cc1)c1ccc2c(c1)CCCC2 (configuration not stated),-6.5,4.6,8.5,5.1,-0.3,3.2,nt,nt
O=C1CSC(c2ccccn2)N1c1ccccc1 (configuration not stated),-9.1,-1.4,60.9*,-19.5,0.1,-2.0,-0.2,1.5
COc1c(C=O)c2c(c(OC)c1OC)-c1ccc(OC)c(=O)cc1C(NC(C)=O)CC2 (configuration not stated),1.5,nt,nt,45.0,nt,45.0,nt,nt
COc1ccc(CC(=O)OC(C)CN2CCCC2)cc1 (configuration not stated),-6.6,1.6,55.5*,2.7,-0.1,-3.4,0.3,-3.2
COc1cc(CCC(=O)OCC(N)=O)cc(OC)c1OC,-0.7,-0.8,55.6*,-4.2,-0.2,-2.7,-6.1,-5.0
COc1ccc(NC(=O)CSc2nnc3ccc(-c4cccnc4)nn23)c(OC)c1,11.8,nt,nt,5.8,nt,0.2,nt,nt
Fc1cccc(NC(=S)NCc2ccccn2)c1,-7.0,-1.5,52.4*,?,-0.1,14.6,3.5,0.5
CC(=O)N1c2ccc(S(=O)(=O)N3CCC(C(=O)NCCc4ccc(Cl)cc4)CC3)cc2CC1C (configuration not stated),-1.1,-1.5,nt,7.8,nt,7.2,nt,nt
COc1ccc(/C=C/C(=O)NC(=S)NNC(=O)c2cc(OC)c(OC)c(OC)c2)cc1OC,-26.8,2.5,-18.4,20.4,nt,6.8,nt,nt
CCOC(=O)N1CCC(=NNc2ccc(S(=O)(=O)N3CCOCC3)cc2[N+](=O)[O-])CC1,-4.3,-0.6,-2.9,11.9,-0.2,2.8,nt,nt
SMILES,HKDC1 inh,HSP90 inh,TbHK1 inh,HSF1 activator,Hsp70 act,HSF1 inhib,G6PDH ctr,TbHK1 confirm
CCCCc1ccc(/C=C2/C(=O)ON=C2c2ccccc2)s1,12.9,-6.1,55.1*,82.7*,-0.1,28.4,-37.4,54.8*
CC(=O)Nc1ccc(S(=O)(=O)N[C@@H](C)C(=O)OCC(=O)c2ccc(C)cc2)cc1,-5.1,nt,nt,nt,nt,nt,nt,nt
O=C(CNC(=O)C12CC3CC(CC(C3)C1)C2)NC1=NCCS1,7.5,-0.5,-3.2,-13.6,0.0,-11.8,nt,nt
CCCCOC(=O)Cn1cnc2ccc(Br)cc2c1=O,-10.1,-5.7,59.1*,28.6,0.2,12.9,-8.8,3.0
COc1cccc(CNC(=O)c2ccc3nc[nH]c3c2)c1,3.0,3.3,66.8*,-9.3,0.1,-8.5,-0.5,-0.9
CC(NC(=O)CNC(=O)OCc1ccccc1)C(=O)N1CC(O)CC1C(=O)OCc1ccccc1 (configuration not stated),-5.7,5.2,50.7*,-6.4,-0.1,1.0,-10.4,-1.0
COC(=O)Cc1cc(=O)[nH]c(Nc2nc3ccccc3o2)n1,4.9,-0.7,-20.3,-8.8,-0.1,-0.2,nt,nt
c1ccc(-c2cnc(-c3ccccc3)nc2)cc1,4.7,-4.7,59.3*,35.0,0.1,1.5,-31.9,-22.9
Cc1ccc(S(=O)(=O)N2CCCCC2CCNC(=O)C(=O)NCc2ccccc2)cc1 (configuration not stated),-5.2,nt,nt,-2.1,nt,-4.3,nt,nt
CN(CCO)C(=O)CCC(=O)Nc1ccc(S(N)(=O)=O)cc1,-6.8,3.6,59.6*,-2.5,0.4,-2.6,-0.8,5.8
COc1ccc(CCNC(=O)Cn2nnc(-c3ccc(N4CCOCC4)cc3)n2)cc1OC,-6.9,-0.7,51.1*,8.9,0.1,-1.4,-19.3,-17.0
CN(C)S(=O)(=O)c1cccc(NC(=S)NN=C(Cc2ccccc2)Cc2ccccc2)c1,-22.3,-2.3,51.4*,-4.6,-0.2,5.6,12.5,-4.1
O=C(O)COc1ccccc1C(Nc1ccccn1)c1cc(Cl)c2cccnc2c1O (configuration not stated),-10.2,-3.2,76.3*,12.0,-0.4,8.7,-41.5,28.0
COC(=O)C1C(c2ccccc2)C(C(=O)N2CCN(C)CC2)C1c1ccccc1 (configuration not stated),-9.6,-0.9,53.3*,4.0,0.2,-4.4,-9.8,-13.8

# Compound activity as filed in PubChem BioAssay.
